By pIC50 is commonly meant the IC50 on a negative log10 scale, so that one unit is a factor of ten. The term pKi denotes the Ki on a negative log10 scale, so that one unit is a factor of ten.

pIC50, pKi: −log10 of the molar value.

We go through 7 compounds from ChEMBL document CHEMBL1126712, “Design, synthesis, and pharmacological evaluation of potent xanthone dicarboxylic acid leukotriene B4 receptor antagonists” (J Med Chem, 1993).

For assay [1], the target named is T1, Leukotriene B4 receptor 1 (Homo sapiens, UniProt Q15722). Nature of the assay: Inhibition of specific binding of LTB4 ( 0.1 nM) to receptors on intact human neutrophils. Put shortly: (§1)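 Intact human neutrophils from heparinized venous blood of normal volunteers, isolated by Ficoll-Hypaque centrifugation, dextran 70 sedimentation and hypotonic lysis (≥90% neutrophils, ≥90% viable). Cells at 2 × 10⁷/mL in Ca/Mg-free Hanks' with 0.1% ovalbumin, [³H]LTB₄ final 0.1 nM, compound in DMSO (final 1.9%). Incubation 10 min at 4 °C, harvest, scintillation counting. Nonspecific binding from 10 000-fold excess unlabeled LTB₄. Triplicate tubes.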

Assay [2] deals with T1, Leukotriene B4 receptor 1. The assay can be described thus: Relative potency against LTB4 receptor was determined.
The species named for assay [3] is Homo sapiens. The assay can be described thus: Inhibition of LTB-4 induced chemotaxis of human neutrophils. It counts as functional.
Assay [4] is filed under the species Homo sapiens. Nature of the assay: Inhibition of luminol-dependent chemiluminescence induced by stimulating the neutrophil cells with FMLP (N-formyl-L-methionyl-L-leucyl-l-phenylalanine). It counts as functional, cell-based. The gist of the method:
(§2)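 Luminol-dependent chemiluminescence of human neutrophils (1 × 10⁷/mL) in Ca/Mg-free Dulbecco's PBS, pH 7.4, with cytochalasin B, stirred at 900 rpm and 37 °C in an aggregometer. Antagonist was added at 2 min, then Ca²⁺/Mg²⁺. After 1 min, luminol and agonist (LTB₄ or FMLP, 30 nM) were added and the maximum response recorded. Cells from five individuals.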

The species entered for assay [5] is Homo sapiens. The assay can be described thus: Inhibition of luminol-dependent chemiluminescence induced by stimulating the neutrophil cells with LTB4. It counts as functional, cell-based. The gist of the method:
as §2

For assay [6], the species on record is Homo sapiens. The assay can be described thus: The antagonist activity measured as blockade of the FMLP reaction in neutrophils. It counts as functional. Put shortly: as §2
Assay [7] deals with T1, Leukotriene B4 receptor 1. Nature of the assay: Inhibition constant against binding of [3H]LTB4 to human neutrophils. Put shortly: as §1
For assay [8], the species on record is Homo sapiens. Nature of the assay: LTB4-induced chemotaxis of the human neutrophils. In kind it is functional.
The species named for assay [9] is Homo sapiens. The assay can be described thus: The activity of suppression of the FMLP-mediated response. It counts as functional. Put shortly:
as §2

Assay [10] concerns the target T1, Leukotriene B4 receptor 1. The assay can be described thus: Inhibition of binding of [3H]LTB4 to receptor […]. Put shortly:
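Intact human neutrophils isolated from heparinized blood of normal volunteers (Ficoll-Hypaque, dextran sedimentation, hypotonic lysis) were suspended at 2 × 10⁷ cells/mL in Ca/Mg-free HBSS with 0.1% ovalbumin. Tubes held 0.1 nM final [³H]LTB₄ and compound in DMSO (1.9% final), ran 10 min at 4 °C, then were harvested for scintillation counting. Triplicate tubes; nonspecific binding set with 10 000-fold unlabeled LTB₄.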

T1 sequence (Q15722 whole entry): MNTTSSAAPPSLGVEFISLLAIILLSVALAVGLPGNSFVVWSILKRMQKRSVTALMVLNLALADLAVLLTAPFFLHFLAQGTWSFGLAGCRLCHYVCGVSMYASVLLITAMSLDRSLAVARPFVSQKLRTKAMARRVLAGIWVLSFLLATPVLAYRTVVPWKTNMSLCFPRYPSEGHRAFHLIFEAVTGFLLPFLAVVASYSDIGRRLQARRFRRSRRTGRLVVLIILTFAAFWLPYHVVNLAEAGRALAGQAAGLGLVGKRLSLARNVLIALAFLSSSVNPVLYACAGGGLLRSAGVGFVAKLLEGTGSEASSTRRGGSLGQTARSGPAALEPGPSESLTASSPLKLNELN

For the compound `CCCCCCCCCCOc1ccc2c(=O)c3cc(C(=O)O)ccc3oc2c1CCC(=O)O`, the pIC50 was 7.37 in assay [1]; 5.10 in assay [3]; 6.13 in assay [4]; 6.47 in [5]; 5.92 in assay [6]. Moreover, the Relative potency in assay [2] turned out to be 49.

As for `CCCCCCCCCCOc1cc2oc3ccc(C(=O)O)cc3c(=O)c2cc1CCC(=O)O`, the pIC50 in assay [1] was 6.08. In addition, the Relative potency in assay [2] amounted to 2.5.

In [1], `CCCCCCCCCCOc1ccc2c(=O)c3cccc(C(=O)O)c3oc2c1CCC(=O)O` showed a pIC50 of 5.68. This compound also displayed a Relative potency in assay [2] of 1.

Take `CCCCCCCCCCOc1ccc(C(=O)c2cccc(C(=O)O)c2)cc1CCC(=O)O`: the pIC50 in assay [1] is 6.68. This compound also registered a Relative potency in assay [2] of 10.

Turning to `COc1ccc(/C=C/CCCCOc2ccc3c(=O)c4cc(C(=O)O)ccc4oc3c2CCC(=O)O)cc1`, the pIC50 in assay [1] is 8.21; in assay [4], 5.80; in assay [5], 7.26; in [8], 6.05; in assay [9] it was 5.66. In addition, the pKi in assay [7] was 8.23. For the same compound, in [2], the Relative potency amounted to 338.

Take `CCCCCCCCCCOc1cc2oc3c(C(=O)O)cccc3c(=O)c2cc1CCC(=O)O`: the pIC50 in [1] is 5.75. This compound displayed a Relative potency in assay [2] of 1.2.

Take `COc1ccc(/C=C/CCCCOc2ccc(C(=O)c3cccc(C(=O)O)c3)cc2CCC(=O)O)cc1`: in assay [10], the negative logarithm of the IC50 (pIC50) is 8.72.
